Source: PubChem
Rad51 HR inh: Rad51 (human) homologous recombination inhibition. Q06609. inhibition, % at 10 µM. 200,000 tested, 0.085% active. hRad51 DNA strand exchange, fluorescence dequenching. AID 1385;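 active = inhibition above 40% at the single screening dose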
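material = hRad51 filaments on single-stranded DNA | reagent = Donor/quencher-labelled 47-bp dsDNA substrate | compound = 10 µM final, single point | schedule = strand-exchange reaction 15 min at room temperature | measured by = fluorescein emission 520 nm, excitation 485 nm | read-out basis = % inhibition versus plate control and blank means | benchmarks = plate controls and plate blanks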
NPY-Y2 PAM-ag: potentiates or activates human NPY-Y2 receptor; P49146; activation, % at 3.6 µM; 220,000 tested, 0.45% active; AID 1359; cells expressing NPY-Y2, potentiator/agonist read-out; in the data active = activation above about 27%;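 note: cells stimulated with NPY near EC25 plus isoproterenol at EC100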
NPY Y2 blocker: blocks the human neuropeptide Y Y2 receptor. P49146. NPY-Y2 expressing cells, antagonist mode. inhibition, % at 2.7 µM. 140,000 tested, 0.99% active; in the data active = inhibition above about 17%
NPY Y1 blocker: NPY-Y1 (human) receptor antagonism; P25929; 200,000 tested, 1% active; HEK293-CNG Y1 cells, membrane potential fluorescence; NPY at EC95, then isoproterenol; inhibition, % at 3.6 µM;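 active = inhibition above the campaign mean inhibition of all tested compounds plus 3 SD, cut at about 20% in these data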
Target sequence (P25929 whole entry, looked up): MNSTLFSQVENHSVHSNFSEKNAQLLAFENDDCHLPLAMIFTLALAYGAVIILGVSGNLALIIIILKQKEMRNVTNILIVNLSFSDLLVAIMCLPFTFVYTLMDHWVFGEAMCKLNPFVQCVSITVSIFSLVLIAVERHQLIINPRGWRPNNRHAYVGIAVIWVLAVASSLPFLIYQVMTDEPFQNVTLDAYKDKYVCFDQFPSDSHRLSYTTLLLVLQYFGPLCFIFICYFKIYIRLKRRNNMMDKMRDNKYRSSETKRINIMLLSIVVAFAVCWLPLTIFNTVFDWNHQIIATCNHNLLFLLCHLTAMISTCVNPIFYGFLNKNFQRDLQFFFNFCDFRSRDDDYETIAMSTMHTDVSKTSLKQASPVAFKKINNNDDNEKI
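Material: HEK293 Y1/CNG channel cell line | Also added: NPY (25 nM), isoproterenol (1 µM), Ro 20-1724 (25 µM) | Compound: One concentration, 3.6 µM, in 0.4% DMSO | Schedule: 3 h dye uptake, 1 h room-temperature compound, 45 min post-isoproterenol | Signal: Membrane-potential fluorescent dye readout | Read-out: % inhibition of NPY effect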
NPY1 pot ag: potentiators or agonists of human neuropeptide Y receptor Y1 | P25929 | activation, % at 3.6 µM | 220,000 tested, 0.37% active | NPY-Y1 expressing cells, potentiator/agonist activation; in the data active = activation above about 33%, passing the limit was not always enough;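 note: cells stimulated with NPY at EC10 then isoproterenol at EC100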
Measles CPE: protection of cells from measles virus | Measles virus-infected cells, CPE protection, absorbance | protection (pct of control), % at 4 µM | 140,000 tested, 1.5% active | AID 841; in the data active = protection mostly above about 24%, no sharp cut-off; inactive = mostly below about 26%
NPY-Y1 antag ct: antagonizes human NPY-Y1, counter-screen to NPY-Y2 antagonists; cell-based NPY-Y1 antagonism counterscreen; shares compounds with NPY Y2 blocker; inhibition, % at 3.6 µM; 710 tested, 19% active; AID 1256; in the data active = inhibition above about 20%;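 note: cells challenged with NPY then isoproterenol with cAMP sensed through a CNG channel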
NPY2 antag conf: human NPY-Y2 antagonism, confirmation; shares compounds with NPY Y2 blocker; inhibition, % at 2.8 µM; AID 1257; HEK293 NPY-Y2 CNG channel, membrane potential fluorescence; 710 tested, 32% active;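 active = mean inhibition of triplicate wells above the hit cutoff set in the primary screen, cut at about 17% in these data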
Numbers stand for hits; – = inactive; · = no result shown. In the library only some 2.8% were active in any assay of this set; here they are far more common.

SMILES	Rad51 HR inh	NPY-Y2 PAM-ag	NPY Y2 blocker	NPY Y1 blocker	NPY1 pot ag	Measles CPE	NPY-Y1 antag ct	NPY2 antag conf
N#CC1=C(N)Oc2cc(N)ccc2C1c1cccnc1 (centres undefined)	·	–	–	–	–	–	·	·
COC(=O)c1ccc(CSc2nc3ccccc3c(=O)n2-c2ccccc2)o1	–	–	18	–	–	–	–	47
N#Cc1c(SCC(N)=O)nc2c(c1-c1ccc(OCc3ccccc3)cc1)CCCC2	·	–	–	–	–	·	·	·
Cc1nc2cc(C(=O)N3CCc4ccccc43)ccc2n1-c1ccc(F)c(F)c1	–	–	–	–	–	–	·	·
Cc1cccc(-c2nnc(SCc3ccc(C#N)cc3)n2Cc2ccco2)c1	–	–	20	–	–	–	–	–
CCN1c2ccccc2-c2nc3ccccc3n2C1c1ccco1 (centres undefined)	–	–	19	–	–	–	–	–
COc1cc(/C=N/NC(=O)C(=O)NCC2CCCO2)cc(Cl)c1O (centres undefined)	·	–	·	·	–	·	·	·
COc1ccccc1CNC(=O)CSc1cc(=O)n(C)c2ccccc12	·	–	·	–	–	·	·	·
O=C(Cn1cnc2c(nnn2Cc2ccc(F)cc2)c1=O)OCc1ccccc1	–	–	–	–	–	–	·	·
CCCc1nc(SCc2ccc(Cl)cc2Cl)n[nH]1	–	–	18	–	–	–	–	–
COc1ccc(C2(CNC(=O)c3cccc([N+](=O)[O-])c3)CCOCC2)cc1	–	–	17	–	–	–	–	–
Cc1cccc(Nc2nc(NCc3ccco3)c3ccccc3n2)c1	–	–	27	–	–	–	22	20
CCCn1nnnc1NC(=O)COc1ccc(CC)cc1	–	–	18	–	–	–	–	–
CN(C)CCCNS(=O)(=O)c1ccc(N2CCC(c3ccc(Cl)cc3)=N2)cc1	–	–	18	–	–	–	–	–
O=C(Nc1ccc(F)cc1)N1CCC(c2nc3c(nnn3Cc3ccccc3Cl)c(=O)[nH]2)CC1	–	–	·	–	–	·	·	·
O=c1[nH]c2ccc(S(=O)(=O)N3CCN(c4ccccc4F)CC3)cc2s1	–	–	18	–	–	–	–	–
COc1ccc(Nc2nc(N3CCCC3)c3ccccc3n2)cc1	–	–	32	–	–	63	24	34
Cc1cc(C)n2nc(SCC(=O)N(C)c3c(N)n(Cc4ccccc4)c(=O)[nH]c3=O)nc2n1	–	–	·	–	–	·	·	·
CCOC(=O)c1cc(-c2cccnc2)nn1-c1ccccc1C	–	–	·	–	–	·	·	·
Cc1cc(-c2ccccc2)c(C#N)c(=S)[nH]1	–	–	17	–	–	–	–	–
Cc1cc(=O)oc2cc(OCC(=O)OCC(=O)N3CCC(C)CC3)ccc12	–	–	·	–	–	·	·	·
CCN(CC)CC(O)COc1ccc2c(c1)c(C(C)=O)c(C)n2-c1ccccc1 (centres undefined)	–	–	17	–	–	–	–	32
CCOc1ccc(NC(=O)C2(c3ccc(OC)c(OC)c3)CCCC2)cc1	–	–	27	–	–	–	–	–
CCOC(=O)C1CCCN(Cc2ccccc2C)C1 (centres undefined)	–	–	17	–	–	–	–	–
CCOC(=O)c1ccc(N2C(=O)C3C(/C=C/c4ccccc4)OC4(C(=O)c5ccccc5C4=O)C3C2=O)cc1 (centres undefined)	–	–	–	–	–	–	·	·
SMILES	Rad51 HR inh	NPY-Y2 PAM-ag	NPY Y2 blocker	NPY Y1 blocker	NPY1 pot ag	Measles CPE	NPY-Y1 antag ct	NPY2 antag conf
CC(C)(C)c1ccc(C(=O)N2CCCC2)s1	–	–	·	·	–	·	·	·
COc1ccc(-n2nc(C(=O)Nc3ccc4c(c3)OCO4)c3ccccc3c2=O)cc1	·	–	23	–	–	–	–	21
O=C(COc1ccc(Cl)cc1)N(Cc1ccccc1)c1nc(-c2ccccc2)cs1	–	–	–	–	–	·	·	·
COC(=O)c1ccc(CSc2nc3sc4c(c3c(=O)n2C)CCCC4)o1	–	–	18	–	–	–	–	19
O=C(NCC1CCCO1)c1nc2c(nnn2Cc2ccccc2Cl)c(=O)[nH]1 (centres undefined)	–	–	18	–	–	–	–	–
Cc1ccc(SCc2nc3ccccc3n2CC(=O)Nc2c(C)cccc2C)cc1	–	–	19	–	–	–	–	–
CCOc1ccc(N=C(/C(C(=O)C(=O)N2CCOCC2)=C(\O)c2ccccc2)c2ccccc2)cc1	·	–	–	–	–	–	·	·
CC1CCCCC1NC(=O)c1ccc(S(=O)(=O)NCc2ccco2)cc1 (centres undefined)	–	–	17	–	–	–	–	–
O=C(NC1CCCCC1)C(c1cccnc1)N(CCc1ccccc1)C(=O)Cc1cccs1 (centres undefined)	·	–	22	–	–	–	–	–
Cc1nc(N2CCN(C(=O)c3ccco3)CC2)c2oc3ccccc3c2n1	–	·	·	·	·	·	·	·
Cc1noc(C)c1CSc1nc2ccccc2c(=O)n1-c1ccc(F)cc1F	·	–	25	–	–	–	20	–
Cc1ccc(-c2nc(C3CCN(S(=O)(=O)c4ccc(C(F)(F)F)cc4)CC3)no2)cc1	–	–	–	–	–	–	·	·
O=C(O)CCNS(=O)(=O)c1ccc2c(c1)Cc1ccccc1-2	–	–	27	–	–	–	–	–
CN1CCN(c2ccccc2NC(=O)c2ccc(N3CCCC3)c([N+](=O)[O-])c2)CC1	–	–	·	–	–	·	·	·
Cc1c(NC2(C#N)CCCC2)c(=O)n(-c2ccccc2)n1C	–	–	·	–	–	·	·	·
C(#Cc1ccccc1)C[N+]1(CC#Cc2cccc3ccccc23)CCCC1	–	–	18	–	–	–	–	–
O=C(C=C=Nc1ccccc1)C(=O)N=C=Cc1ccccc1	–	–	·	·	–	·	·	·
COc1ccc(-c2nsc(C(=O)N(c3ccc(F)cc3)C(C(=O)NC3CCCC3)c3ccc(OC)cc3)c2N)cc1 (centres undefined)	–	–	–	–	–	–	·	·
O=C(O)CSc1nc(-c2ccc(Cl)cc2)nc2c1oc1ccccc12	·	–	–	–	–	–	·	·
O=C(NCc1ccccc1)C1(C(F)(F)F)C/C(=C\CCO)CCCO1 (centres undefined)	–	·	·	·	·	·	·	·
CCOC(=O)c1nn(-c2ccc(F)cc2)c2nc(-c3ccccc3)c(C#N)c(=O)n12	·	–	19	–	–	–	–	–
CCNc1nc(NCC)nc(SCCOC(=O)c2ccccc2)n1	–	–	–	–	–	–	·	·
CCN(CC)S(=O)(=O)c1cccc(-c2n[nH]c(=S)n2/N=C/c2ccc(OC)cc2)c1	·	–	–	–	–	–	·	·
CCCCOc1ccc(NC(=S)Nc2cc(C)nc(SCCCC)n2)cc1	–	–	–	–	–	–	·	·
COc1cccc(/C=N/NC(=O)CN2CC(c3ccccc3)CC2=O)c1OC (centres undefined)	–	–	–	–	–	–	·	·
